In ChEMBL document CHEMBL4304784, “Discovery of new potent dual sigma receptor/GluN2b ligands with antioxidant property as neuroprotective agents” (Eur J Med Chem, 2019):
pKi: −log10 of the molar value. In brackets after ≈: the same amount, converted by molar mass. One block for each compound: values may come before it.

How the values were obtained:
[1] = Cytotoxicity against human HeLa cells assessed as cell viability at 25 uM incubated for 48 hrs by MTT assay relative to control; type: cell-based; settings: read-out: Activity
In short: (§1)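 Cells kept in DMEM Glutamax with 10% FBS and antibiotic/antimycotic at 37 °C, 5% CO2. Plated at 2x10^3 cells/well 24 h before dosing. Compounds taken from DMSO and diluted in medium, final DMSO ≤1.0%. Exposure 48 h, then MTT added for 4 h at 37 °C. Read as A595 minus A655. Triplicates, at least three independent experiments, mean ± SEM.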

[2] = target: Sigma non-opioid intracellular receptor 1 (Cavia porcellus, UniProt Q60492); assay: Displacement of [3H]-(+)-pentazocine from sigma1 receptor in guinea pig brain cortex membranes incubated for 120 mins by solid scintillation counting method; type: cell membranes
In short: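 Guinea pig brain cortex membranes (about 100 µg protein) with 2 nM [3H]-(+)-pentazocine in 50 mM TRIS pH 7.4 at 37 °C. Non-specific binding defined with 10 µM unlabeled (+)-pentazocine. Six concentrations, 10^-5 to 10^-10 M, in duplicate. 120 min with shaking, filtration, solid scintillator counting.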

[3] = Cytotoxicity against human SH-SY5Y cells assessed as cell viability at 100 uM incubated for 48 hrs by MTT assay (reference value: 100 +/- 12.00%); type: cell-based; settings: read-out: Activity; in short: as §1
[4] = Cytotoxicity against human Hep3B cells assessed as cell viability at 50 uM incubated for 48 hrs by MTT assay relative to control; type: cell-based, Hep 3B2; settings: read-out: Activity; in short: as §1
[5] = Antioxidant activity assessed as H2O2 radical scavenging activity; type: functional
In short: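 Compounds at 0.05, 0.1, 0.2 and 0.4 mg/mL in phosphate buffer pH 7.4. 0.353 mL of 4 mM H2O2 in phosphate buffer added to 2.0 mL of each solution, absorbance read at 239 nm. Percent inhibition calculated from absorbances relative to control. Triplicate, mean ± SEM.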

[6] = Cytotoxicity against human Hep3B cells assessed as cell viability at 100 uM incubated for 48 hrs by MTT assay relative to control; type: cell-based, Hep 3B2; settings: read-out: Activity; in short: as §1
[7] = Cytotoxicity against human Hep3B cells assessed as decrease in cell viability incubated for 48 hrs by MTT assay; type: cell-based, Hep 3B2; settings: read-out: LD50
In short: (§2)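 Cells kept in DMEM Glutamax with 10% FBS and antibiotic/antimycotic at 37 °C, 5% CO2. Seeded 24 h before dosing (SH-SY5Y at 2x10^3 cells/well). Compounds in DMSO serially diluted in medium, final DMSO 1.0%, exposure 48 h. MTT added for 4 h at 37 °C, read A595 minus A655. LD50 from linear regression of dose-log response curves; triplicates, three experiments, mean ± SEM.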

[8] = tested on: SH-SY5Y; assay: Neuroprotective activity against H2O2-induced toxicity in human SH-SY5Y cells assessed as cell viability at 25 uM pretreated for 48 hrs followed by H2O2 challenge and measured after 4 hrs by MTT assay (reference value: 18 +/- 2.64%); type: functional; settings: read-out: Activity
[9] = Selectivity ratio of Ki for sigma1 receptor in guinea pig brain membranes to Ki for sigma2 receptor in rat liver membranes; type: cell membranes
[10] = Cytotoxicity against human SH-SY5Y cells assessed as cell viability at 50 uM incubated for 48 hrs by MTT assay (reference value: 100 +/- 12.00%); type: cell-based; settings: read-out: Activity; in short: as §1
[11] = Cytotoxicity against human SH-SY5Y cells assessed as cell viability at 25 uM incubated for 48 hrs by MTT assay (reference value: 100 +/- 12.00%); type: cell-based; settings: read-out: Activity; in short: as §1
[12] = target: T1, Sigma intracellular receptor 2 (Rattus norvegicus, UniProt Q5U3Y7); assay: Displacement of [3H]-di-o-tolylguanidine from sigma2 receptor in rat liver membranes in the presence of sigma1 receptor ligand (+)-pentazocine incubated for 120 mins by scintillation counting method; type: cell membranes
T1 sequence (Q5U3Y7 whole entry): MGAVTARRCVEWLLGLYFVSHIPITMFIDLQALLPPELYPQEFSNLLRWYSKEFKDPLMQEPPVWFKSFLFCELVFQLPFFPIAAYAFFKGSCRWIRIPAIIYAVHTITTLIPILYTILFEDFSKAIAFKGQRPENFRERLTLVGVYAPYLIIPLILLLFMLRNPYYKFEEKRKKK
In short: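 Rat liver membranes (about 100 µg protein) with 3 nM [3H]di-o-tolylguanidine in 50 mM TRIS pH 8.0 containing 500 nM (+)-pentazocine, at rt. Non-specific binding defined with 10 µM unlabeled DTG. Concentrations 10^-5 to 10^-10 M, in duplicate. 120 min, filtration, scintillation counting. Three independent experiments, mean ± SEM.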

[13] = Cytotoxicity against human HeLa cells assessed as cell viability at 100 uM incubated for 48 hrs by MTT assay relative to control; type: cell-based; settings: read-out: Activity; in short: as §1
[14] = Cytotoxicity against human SH-SY5Y cells assessed as cell viability at 10 uM incubated for 48 hrs by MTT assay (reference value: 100 +/- 12.00%); type: cell-based; settings: read-out: Activity; in short: as §1
[15] = Cytotoxicity against human HeLa cells assessed as cell viability at 10 uM incubated for 48 hrs by MTT assay relative to control; type: cell-based; settings: read-out: Activity; in short: as §1
[16] = Cytotoxicity against human HeLa cells assessed as cell viability at 50 uM incubated for 48 hrs by MTT assay relative to control; type: cell-based; settings: read-out: Activity; in short: as §1
[17] = Cytotoxicity against human SH-SY5Y cells assessed as decrease in cell viability incubated for 48 hrs by MTT assay; type: cell-based; settings: read-out: LD50; in short: as §2
[18] = Cytotoxicity against human Hep3B cells assessed as cell viability at 10 uM incubated for 48 hrs by MTT assay relative to control; type: cell-based, Hep 3B2; settings: read-out: Activity; in short: as §1
[19] = target: Glutamate NMDA receptor; GRIN1/GRIN2B (Homo sapiens, UniProt Q05586+Q13224); assay: Displacement of [3H]ifenprodil from GluN1a/GluN2B (unknown origin) expressed in mouse L(tk-) cell membranes after 120 mins by solid scintillation counting method
In short: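 Membranes (about 20 μg protein) from mouse L(tk-) cells stably carrying GluN1a/GluN2B, induced with 4 μM dexamethasone and 4 μM ketamine for 24 h. Incubated with 5 nM [3H]ifenprodil in 5 mM TRIS/1 mM EDTA pH 7.5 at 37 °C, 120 min. Non-specific binding defined with 10 μM ifenprodil.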

[20] = Cytotoxicity against human Hep3B cells assessed as cell viability at 25 uM incubated for 48 hrs by MTT assay relative to control; type: cell-based, Hep 3B2; settings: read-out: Activity; in short: as §1
[21] = Selectivity ratio of Ki for sigma2 receptor in rat liver membranes to Ki for GluN1a/GluN2B (unknown origin) expressed in mouse L(tk-) cell membranes; type: cell-based
[22] = Antioxidant activity assessed as ABTS radical scavenging activity incubated for 40 mins; type: functional
In short: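 Test compound at 0.05, 0.1, 0.2 and 0.4 mg/mL (200 µL) added to 1.8 mL ethanolic ABTS 7mM. Incubated 40 min at room temperature, absorbance read at 735 nm against ABTS solution. Percent inhibition computed from absorbances and used to derive IC50. Triplicate, mean ± SEM; ascorbic acid as reference.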

[23] = Cytotoxicity against human HeLa cells assessed as decrease in cell viability incubated for 48 hrs by MTT assay; type: cell-based; settings: read-out: LD50; in short: as §2

Chain of Sigma non-opioid intracellular receptor 1 (Q60492 whole entry): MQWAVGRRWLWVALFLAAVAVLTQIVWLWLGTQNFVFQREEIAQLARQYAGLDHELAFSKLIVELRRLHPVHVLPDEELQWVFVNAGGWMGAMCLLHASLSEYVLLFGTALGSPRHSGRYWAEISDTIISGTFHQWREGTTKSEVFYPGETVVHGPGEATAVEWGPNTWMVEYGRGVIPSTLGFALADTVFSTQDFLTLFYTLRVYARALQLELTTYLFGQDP
Chain of Glutamate NMDA receptor; GRIN1/GRIN2B (Q13224 whole entry, other chains not shown): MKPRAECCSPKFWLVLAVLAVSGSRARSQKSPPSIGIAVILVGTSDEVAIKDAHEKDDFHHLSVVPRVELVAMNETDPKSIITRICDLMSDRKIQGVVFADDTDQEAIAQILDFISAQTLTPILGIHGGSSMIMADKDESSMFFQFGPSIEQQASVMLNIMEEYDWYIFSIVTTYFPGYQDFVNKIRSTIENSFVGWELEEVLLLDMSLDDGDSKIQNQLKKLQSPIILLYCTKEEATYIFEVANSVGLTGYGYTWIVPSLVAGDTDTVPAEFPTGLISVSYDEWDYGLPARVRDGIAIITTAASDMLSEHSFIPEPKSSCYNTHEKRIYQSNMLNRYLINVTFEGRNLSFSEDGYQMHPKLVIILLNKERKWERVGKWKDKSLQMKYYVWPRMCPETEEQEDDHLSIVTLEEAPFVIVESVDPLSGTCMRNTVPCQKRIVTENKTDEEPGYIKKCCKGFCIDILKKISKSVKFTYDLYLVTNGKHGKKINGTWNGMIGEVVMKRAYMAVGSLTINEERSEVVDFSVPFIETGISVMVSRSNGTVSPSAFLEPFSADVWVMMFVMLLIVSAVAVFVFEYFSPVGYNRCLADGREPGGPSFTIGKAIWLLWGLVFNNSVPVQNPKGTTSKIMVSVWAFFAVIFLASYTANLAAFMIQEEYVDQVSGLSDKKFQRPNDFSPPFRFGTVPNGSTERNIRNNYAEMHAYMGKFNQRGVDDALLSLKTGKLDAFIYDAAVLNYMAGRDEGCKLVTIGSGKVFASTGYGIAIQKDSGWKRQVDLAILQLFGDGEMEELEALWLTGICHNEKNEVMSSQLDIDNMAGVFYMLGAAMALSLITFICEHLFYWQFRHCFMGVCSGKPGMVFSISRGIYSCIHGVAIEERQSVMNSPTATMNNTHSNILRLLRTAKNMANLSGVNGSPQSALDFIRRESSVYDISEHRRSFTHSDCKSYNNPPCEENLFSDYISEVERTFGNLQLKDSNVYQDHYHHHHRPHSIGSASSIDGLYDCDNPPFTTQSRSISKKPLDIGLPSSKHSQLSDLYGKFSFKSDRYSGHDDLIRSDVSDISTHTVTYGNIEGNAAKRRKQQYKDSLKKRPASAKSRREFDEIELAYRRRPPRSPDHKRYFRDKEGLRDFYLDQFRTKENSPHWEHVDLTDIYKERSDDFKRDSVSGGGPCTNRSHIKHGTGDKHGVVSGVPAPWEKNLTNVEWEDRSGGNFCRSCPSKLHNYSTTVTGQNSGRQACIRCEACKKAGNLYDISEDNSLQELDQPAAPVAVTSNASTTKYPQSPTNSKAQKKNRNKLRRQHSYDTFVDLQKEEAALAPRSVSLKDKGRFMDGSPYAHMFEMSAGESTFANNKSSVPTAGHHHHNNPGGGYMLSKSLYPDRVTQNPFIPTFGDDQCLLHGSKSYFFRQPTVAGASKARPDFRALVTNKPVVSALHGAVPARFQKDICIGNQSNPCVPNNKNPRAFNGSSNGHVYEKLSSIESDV

Compound: O=c1oc(-c2ccccc2)nn1CCCCN1CCC2(CC1)OCc1ccccc12
viability at 48 h, 25 µM [1]: 80% | pKi [2]: 7.72 | viability at 48 h, 100 µM [3]: 1% | viability at 48 h, 50 µM [4]: 42% | IC50 [5]: 21.19 µg/mL (≈ 52.3 µM) | viability at 48 h, 100 µM [6]: 4% | CC50 at 48 h [7]: 51000 nM | viability at 25 µM [8]: 101% | Ratio Ki [9]: 1.2 | viability at 48 h, 50 µM [10]: 50% | viability at 48 h, 25 µM [11]: 96 to 104% | pKi [12]: 7.80 | viability at 48 h, 100 µM [13]: 5% | viability at 48 h, 10 µM [14]: 120% | viability at 48 h, 10 µM [15]: 99% | viability at 48 h, 50 µM [16]: 60% | CC50 at 48 h [17]: 53000 nM | viability at 48 h, 10 µM [18]: 87% | pKi [19]: 8.09 | viability at 48 h, 25 µM [20]: 90% | Ratio Ki [21]: 2 | IC50 [22]: 17.96 µg/mL (≈ 44.3 µM) | CC50 at 48 h [23]: 55000 nM

IC50 [5]: 17.11 µg/mL (≈ 97.1 µM) | IC50 [22]: 13.85 µg/mL (≈ 78.6 µM)
Compound: O=C1O[C@H]([C@@H](O)CO)C(O)=C1O [ASCORBIC ACID]

Compound: Cc1ccc(CN(C)CCCCN2C(=O)CCc3ccccc32)c(C)c1
viability at 48 h, 25 µM [1]: 59% | pKi [2]: 7.22 | viability at 48 h, 100 µM [3]: 78% | viability at 48 h, 50 µM [4]: 52% | IC50 [5]: 29.16 µg/mL (≈ 83.2 µM) | viability at 48 h, 100 µM [6]: 223% | CC50 at 48 h [7]: 60000 nM | viability at 25 µM [8]: 98% | Ratio Ki [9]: 1.9 | viability at 48 h, 50 µM [10]: 90% | viability at 48 h, 25 µM [11]: 79 to 95% | pKi [12]: 7.49 | viability at 48 h, 100 µM [13]: 47% | viability at 48 h, 10 µM [14]: 92% | viability at 48 h, 10 µM [15]: 79% | viability at 48 h, 50 µM [16]: 57% | CC50 at 48 h [17]: 231000 nM | viability at 48 h, 10 µM [18]: 77% | pKi [19]: 8.30 | viability at 48 h, 25 µM [20]: 81% | Ratio Ki [21]: 6.4 | IC50 [22]: 26.24 µg/mL (≈ 74.9 µM) | CC50 at 48 h [23]: 76000 nM

pKi [2]: 6.03 | Ratio Ki [9]: 0.33 | pKi [12]: 5.55 | pKi [19]: 6.65
Compound: O=c1oc(-c2ccccc2)nn1CCCCN1CCN(c2ccccn2)CC1
Ratio Ki [21]: 12.4

Compound: O=C1CCc2ccccc2N1CCCCN1CCN(c2ccc(F)cc2)CC1
viability at 48 h, 25 µM [1]: 78% | pKi [2]: 7.80 | viability at 48 h, 100 µM [3]: 60% | viability at 48 h, 50 µM [4]: 54% | IC50 [5]: 24.04 µg/mL (≈ 63 µM) | viability at 48 h, 100 µM [6]: 41% | CC50 at 48 h [7]: 77000 nM | viability at 25 µM [8]: 86% | Ratio Ki [9]: 0.76 | viability at 48 h, 50 µM [10]: 116% | viability at 48 h, 25 µM [11]: 84 to 121% | pKi [12]: 7.68 | viability at 48 h, 100 µM [13]: 70% | viability at 48 h, 10 µM [14]: 127% | viability at 48 h, 10 µM [15]: 88% | viability at 48 h, 50 µM [16]: 70% | CC50 at 48 h [17]: 63000 nM | viability at 48 h, 10 µM [18]: 99% | pKi [19]: 8.09 | viability at 48 h, 25 µM [20]: 83% | Ratio Ki [21]: 2.6 | IC50 [22]: 21.34 µg/mL (≈ 55.9 µM) | CC50 at 48 h [23]: 128000 nM

Compound: O=C1CCc2ccccc2N1CCCCN1CCC2(CC1)OCc1ccccc12
viability at 48 h, 25 µM [1]: 78% | pKi [2]: 7.74 | viability at 48 h, 100 µM [3]: 16% | viability at 48 h, 50 µM [4]: 38% | IC50 [5]: 84.56 µg/mL (≈ 217 µM) | viability at 48 h, 100 µM [6]: 10% | CC50 at 48 h [7]: 50000 nM | viability at 25 µM [8]: 97% | Ratio Ki [9]: 0.5 | viability at 48 h, 50 µM [10]: 40% | viability at 48 h, 25 µM [11]: 88 to 107% | pKi [12]: 7.47 | viability at 48 h, 100 µM [13]: 31% | viability at 48 h, 10 µM [14]: 116% | viability at 48 h, 10 µM [15]: 92% | viability at 48 h, 50 µM [16]: 45% | CC50 at 48 h [17]: 60000 nM | viability at 48 h, 10 µM [18]: 61% | pKi [19]: 8.30 | viability at 48 h, 25 µM [20]: 67% | Ratio Ki [21]: 6.8 | IC50 [22]: 78.8 µg/mL (≈ 202 µM) | CC50 at 48 h [23]: 55000 nM
